Laboratory results reported in ChEMBL document CHEMBL2406947, “Syntheses and evaluation of novel isoliquiritigenin derivatives as potential dual inhibitors for amyloid-beta aggregation and 5-lipoxygenase” (Eur J Med Chem, 2013).
Active and inactive are the calls of the source. No cut-off for these calls is given here.

Columns and labels:
[1] = Cytotoxicity against human SH-SY5Y cells after 48 hrs by MTT assay; assay type: cell-based
Procedure, shortened: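 SH-SY5Y cells grown in DMEM with 10% FBS, 1 mM glutamine, penicillin/streptomycin, 5% CO2, 37 °C; seeded 10,000 cells/well, treated after 24 h with 0-100 µM for 48 h; MTT (5 mg/mL stock) added for 4 h, formazan dissolved in DMSO, absorbance at 570 nm.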

[2] = Inhibition of potato 5-LOX using linoleic acid as substrate assessed as hydroperoxides production after 5 mins by enzyme immuno assay; design: species or system Solanum tuberosum
[3] = target: T1, Amyloid-beta precursor protein (Homo sapiens, UniProt P05067); assay: Inhibition of amyloid beta (1-42) self-mediated aggregation (unknown origin) after 5 days by thioflavin T fluorescence method
T1 sequence (P05067 whole entry): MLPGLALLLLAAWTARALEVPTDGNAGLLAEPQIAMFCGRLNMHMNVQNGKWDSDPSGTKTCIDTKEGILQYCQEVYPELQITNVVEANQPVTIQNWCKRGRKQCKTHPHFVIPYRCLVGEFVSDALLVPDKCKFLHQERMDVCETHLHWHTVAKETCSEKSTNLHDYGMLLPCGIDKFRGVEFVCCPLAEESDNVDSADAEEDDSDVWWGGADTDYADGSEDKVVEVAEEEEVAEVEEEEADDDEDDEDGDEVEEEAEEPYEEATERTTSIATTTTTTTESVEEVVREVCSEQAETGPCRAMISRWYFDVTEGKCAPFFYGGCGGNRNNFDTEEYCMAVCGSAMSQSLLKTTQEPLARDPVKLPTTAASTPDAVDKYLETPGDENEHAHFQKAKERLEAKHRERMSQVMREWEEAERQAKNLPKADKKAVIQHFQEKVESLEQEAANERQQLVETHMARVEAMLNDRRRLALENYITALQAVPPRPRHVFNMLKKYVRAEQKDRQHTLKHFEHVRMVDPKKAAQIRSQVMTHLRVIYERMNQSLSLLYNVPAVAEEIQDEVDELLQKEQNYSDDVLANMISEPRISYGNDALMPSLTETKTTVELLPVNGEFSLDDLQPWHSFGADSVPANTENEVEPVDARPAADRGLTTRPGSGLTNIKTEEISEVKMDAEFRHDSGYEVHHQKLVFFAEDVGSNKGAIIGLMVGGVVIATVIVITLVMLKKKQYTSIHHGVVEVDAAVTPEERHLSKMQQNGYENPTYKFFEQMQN

[4] = target: T1, Amyloid-beta precursor protein; assay: Inhibition of amyloid beta (1 to 42) fibrilation (unknown origin) at 20 uM after 4 days by transmission electron microscopic analysis
Procedure, shortened: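 Aβ(1-42) at 40 µM final in 50 mM phosphate pH 7.4 incubated at 37 °C for 4 days with or without 20 µM compound; samples applied to carbon-coated grids, water-washed, negatively stained 1 min with 2% uranyl acetate, examined by transmission electron microscopy.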

[5] = target: T1, Amyloid-beta precursor protein; assay: Inhibition of amyloid beta (1 to 42) fibrilation (unknown origin) assessed as reduction in […] structure formation at 10 uM after 2 days by CD spectroscopy assay
Procedure, shortened: (§1)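 20 µM Aβ(1-42) incubated with or without 10 µM compound in 50 mM sodium phosphate pH 7.4 at 37 °C for 2 days; CD spectra recorded at 25 °C, 190-260 nm, 1 mm quartz cell, 0.5 nm bandwidth, 10 nm/min; background and compound spectra subtracted.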

[6] = target: T1, Amyloid-beta precursor protein; assay: Inhibition of amyloid beta (1 to 42) fibrilation (unknown origin) assessed as reduction in beta-sheet structure formation at 10 uM after 2 days by CD spectroscopy assay; procedure, shortened: as §1

Compound: COc1ccc(C(=O)/C=C/c2ccc(C(=O)NC(C)C)cc2)c(O)c1
- IC50 [1]: > 100 µM
- IC50 [2]: 22.1 µM
- IC50 [3]: 17.8 µM

Compound: COc1ccc(C(=O)/C=C/c2ccc(C(=O)NCc3ccccc3)cc2)c(O)c1
- IC50 [1]: > 100 µM
- IC50 [2]: 18 µM
- IC50 [3]: 18.9 µM

Compound: COc1ccc(/C=C/C(=O)c2ccc(OC)cc2O)cc1
- IC50 [1]: > 100 µM
- IC50 [2]: 15.9 µM
- IC50 [3]: 8.4 µM

Compound: COc1ccc(C(=O)/C=C/c2ccc(OCc3ccccc3)cc2)c(O)c1
- IC50 [1]: > 100 µM
- IC50 [2]: 10.2 µM
- IC50 [3]: 7.8 µM

Compound: CCOCCCOc1ccc(/C=C/C(=O)c2ccc(OC)cc2O)cc1OC
- IC50 [1]: > 100 µM
- IC50 [2]: 12.4 µM
- IC50 [3]: 5.8 µM

Compound: COc1ccc(C(=O)/C=C/c2ccc(C(=O)N3CCOCC3)cc2)c(O)c1
- IC50 [1]: > 100 µM
- inhibition [4]: Active
- inhibition [5]: inactive
- inhibition [6]: Active
- IC50 [2]: 6.1 µM
- IC50 [3]: 3.2 µM

Compound: COc1ccc(C(=O)/C=C/c2ccc(C(=O)N3CCN(C)CC3)cc2)c(O)c1
- IC50 [1]: > 100 µM
- IC50 [2]: 7.9 µM
- IC50 [3]: 2.2 µM

Compound: COC(=O)c1ccc(/C=C/C(=O)c2ccc(OC)cc2O)cc1
- IC50 [1]: > 100 µM
- IC50 [2]: 35.8 µM
- IC50 [3]: 23.8 µM

Compound: COc1ccc(C(=O)/C=C/c2ccc(C(=O)Nc3ccccc3OC)cc2)c(O)c1
- IC50 [1]: > 100 µM
- IC50 [2]: 24.9 µM
- IC50 [3]: 7.3 µM

Compound: COc1ccc(C(=O)/C=C/c2cc(Br)c(OCc3ccccc3)c(OC)c2)c(O)c1
- IC50 [1]: > 100 µM
- IC50 [2]: 11.6 µM
- IC50 [3]: 12.5 µM

Compound: COc1ccc(C(=O)/C=C/c2ccc(C(=O)Nc3ccc(C)cc3C)cc2)c(O)c1
- IC50 [1]: > 100 µM
- IC50 [2]: 16.3 µM
- IC50 [3]: 8.3 µM

Compound: COc1ccc(C(=O)/C=C/c2ccc(OCCCOc3ccccc3)c(OC)c2)c(O)c1
- IC50 [1]: > 100 µM
- IC50 [2]: 13 µM
- IC50 [3]: 10.9 µM

Compound: COc1ccc(C(=O)/C=C/c2ccc(C(=O)N3CCCC3)cc2)c(O)c1
- IC50 [1]: > 100 µM
- IC50 [2]: 10.5 µM
- IC50 [3]: 14.6 µM

Compound: CCCNC(=O)c1ccc(/C=C/C(=O)c2ccc(OC)cc2O)cc1
- IC50 [1]: > 100 µM
- IC50 [2]: 12.9 µM
- IC50 [3]: 19.9 µM

Compound: COc1ccc(C(=O)/C=C/c2ccc(C(=O)Nc3ccccc3O)cc2)c(O)c1
- IC50 [1]: > 100 µM
- IC50 [2]: 16.5 µM
- IC50 [3]: 10.1 µM

Compound: COc1ccc(C(=O)/C=C/c2ccc(C(=O)Nc3cc([N+](=O)[O-])ccc3O)cc2)c(O)c1
- IC50 [1]: > 100 µM
- IC50 [2]: 11.4 µM
- IC50 [3]: 13.3 µM

Compound: COc1ccc(C(=O)/C=C/c2ccc(C(=O)NCCc3ccccc3)cc2)c(O)c1
- IC50 [1]: > 100 µM
- IC50 [2]: 14.2 µM
- IC50 [3]: 19.1 µM

Compound: CCOCCOc1ccc(/C=C/C(=O)c2ccc(OC)cc2O)cc1
- IC50 [1]: > 100 µM
- IC50 [2]: 9.7 µM
- IC50 [3]: 19.1 µM

Compound: CCCCCCCCCCCCNC(=O)c1ccc(/C=C/C(=O)c2ccc(OC)cc2O)cc1
- IC50 [1]: > 100 µM
- IC50 [2]: 15.7 µM
- IC50 [3]: 15.9 µM

Compound: COc1ccc(C(=O)/C=C/c2cc(OC)c(OC)c(OC)c2)c(O)c1
- IC50 [1]: > 100 µM
- IC50 [2]: 10.3 µM
- IC50 [3]: 9.7 µM

Compound: CC(Cc1ccc(O)c(O)c1)C(C)Cc1ccc(O)c(O)c1 (stereo unspecified) [NORDIHYDROGUAIARETIC ACID]
- IC50 [2]: 12.4 µM

Compound: COc1ccc(C(=O)/C=C/c2cc(OC)c(OC)cc2OC)c(O)c1
- IC50 [1]: > 100 µM
- IC50 [2]: 14.1 µM
- IC50 [3]: 10.2 µM

Compound: COc1ccc(C(=O)/C=C/c2ccc(C(=O)N3CCCCC3)cc2)c(O)c1
- IC50 [1]: > 100 µM
- IC50 [2]: 6.8 µM
- IC50 [3]: 5.9 µM

Compound: COc1ccc(C(=O)/C=C/c2ccc(C(=O)N(C)c3ccccc3)cc2)c(O)c1
- IC50 [1]: > 100 µM
- IC50 [2]: 20.4 µM
- IC50 [3]: 20.1 µM

Compound: COc1ccc(C(=O)/C=C/c2ccc(C(=O)O)cc2)c(O)c1
- IC50 [1]: > 100 µM
- IC50 [2]: 30.3 µM
- IC50 [3]: 18.5 µM

Compound: O=C(/C=C/c1ccc(O)cc1)c1ccc(O)cc1O [ISOLIQUIRITIGENIN]
- IC50 [2]: 18.6 µM
- IC50 [3]: 19.7 µM

Compound: CCOCCOc1cccc(/C=C/C(=O)c2ccc(OC)cc2O)c1
- IC50 [1]: > 100 µM
- IC50 [2]: 16.8 µM
- IC50 [3]: 10.5 µM
